Laboratory results reported in ChEMBL document CHEMBL1122179, “1-(alkylamino)isochromans: hypotensives with peripheral and central activities” (J Med Chem, 1982).

Tests used:
[1] = target: T1, Adrenergic receptor alpha-2 (Rattus norvegicus, UniProt P22086+P19328+P22909); assay: Compound was tested for the inhibition of [3H]clonidine binding Alpha-2 adrenergic receptor of crude rat brain membrane
T1 sequence (P22086 whole entry): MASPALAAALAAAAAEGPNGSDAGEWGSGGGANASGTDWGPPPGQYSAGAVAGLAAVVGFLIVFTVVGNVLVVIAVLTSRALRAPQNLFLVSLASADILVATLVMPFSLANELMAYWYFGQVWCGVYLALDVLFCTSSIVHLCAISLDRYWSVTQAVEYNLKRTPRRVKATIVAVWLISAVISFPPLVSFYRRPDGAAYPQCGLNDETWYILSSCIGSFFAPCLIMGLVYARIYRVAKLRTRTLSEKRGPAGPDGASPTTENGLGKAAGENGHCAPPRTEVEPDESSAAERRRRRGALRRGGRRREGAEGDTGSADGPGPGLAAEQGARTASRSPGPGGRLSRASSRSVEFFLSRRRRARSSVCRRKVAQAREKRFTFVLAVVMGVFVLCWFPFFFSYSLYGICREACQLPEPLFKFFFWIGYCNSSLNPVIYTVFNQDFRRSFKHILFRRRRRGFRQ
T1 sequence (P19328 whole entry): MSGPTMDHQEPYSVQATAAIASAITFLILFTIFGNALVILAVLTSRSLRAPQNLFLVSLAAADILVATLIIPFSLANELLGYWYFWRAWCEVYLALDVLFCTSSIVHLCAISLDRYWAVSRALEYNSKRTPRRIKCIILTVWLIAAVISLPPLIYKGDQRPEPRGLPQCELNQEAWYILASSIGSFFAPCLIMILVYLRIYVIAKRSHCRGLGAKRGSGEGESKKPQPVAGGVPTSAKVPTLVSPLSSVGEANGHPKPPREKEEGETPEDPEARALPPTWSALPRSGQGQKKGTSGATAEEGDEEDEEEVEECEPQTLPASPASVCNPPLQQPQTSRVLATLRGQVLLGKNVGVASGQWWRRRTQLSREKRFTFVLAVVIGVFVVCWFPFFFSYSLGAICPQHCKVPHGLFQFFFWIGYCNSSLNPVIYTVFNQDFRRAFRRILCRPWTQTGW
T1 sequence (P22909 whole entry): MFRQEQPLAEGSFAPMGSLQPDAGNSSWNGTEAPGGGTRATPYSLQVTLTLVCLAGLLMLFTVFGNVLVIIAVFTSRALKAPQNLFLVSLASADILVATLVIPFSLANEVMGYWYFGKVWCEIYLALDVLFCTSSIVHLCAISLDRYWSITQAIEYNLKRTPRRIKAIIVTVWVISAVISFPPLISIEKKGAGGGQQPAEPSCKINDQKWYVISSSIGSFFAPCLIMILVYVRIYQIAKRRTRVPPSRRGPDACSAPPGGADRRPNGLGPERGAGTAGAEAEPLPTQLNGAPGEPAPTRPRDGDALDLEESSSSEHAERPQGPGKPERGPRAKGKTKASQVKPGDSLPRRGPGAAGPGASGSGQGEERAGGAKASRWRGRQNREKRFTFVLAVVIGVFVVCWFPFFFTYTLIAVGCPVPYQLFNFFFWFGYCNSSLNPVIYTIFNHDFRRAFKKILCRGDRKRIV

[2] = target: T2, Adrenergic receptor alpha-1 (Rattus norvegicus, UniProt P15823+P23944+P43140); assay: Compound was tested for the inhibition of [3H]prazosin binding […] adrenergic receptor of crude rat brain membrane.
T2 sequence (P15823 whole entry): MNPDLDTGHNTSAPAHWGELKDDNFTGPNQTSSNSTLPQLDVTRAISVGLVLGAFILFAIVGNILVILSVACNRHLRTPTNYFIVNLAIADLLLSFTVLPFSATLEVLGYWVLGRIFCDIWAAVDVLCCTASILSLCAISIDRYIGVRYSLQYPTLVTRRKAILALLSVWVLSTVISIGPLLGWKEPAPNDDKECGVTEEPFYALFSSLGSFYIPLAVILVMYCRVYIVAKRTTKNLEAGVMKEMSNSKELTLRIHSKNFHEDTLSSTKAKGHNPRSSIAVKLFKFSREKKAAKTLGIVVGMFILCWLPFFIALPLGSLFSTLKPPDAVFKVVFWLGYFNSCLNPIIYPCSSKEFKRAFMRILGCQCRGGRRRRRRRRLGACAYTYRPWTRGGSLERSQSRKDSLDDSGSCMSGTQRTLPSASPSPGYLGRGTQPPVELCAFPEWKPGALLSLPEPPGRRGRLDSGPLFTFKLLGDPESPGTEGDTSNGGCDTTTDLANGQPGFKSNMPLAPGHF
T2 sequence (P23944 whole entry): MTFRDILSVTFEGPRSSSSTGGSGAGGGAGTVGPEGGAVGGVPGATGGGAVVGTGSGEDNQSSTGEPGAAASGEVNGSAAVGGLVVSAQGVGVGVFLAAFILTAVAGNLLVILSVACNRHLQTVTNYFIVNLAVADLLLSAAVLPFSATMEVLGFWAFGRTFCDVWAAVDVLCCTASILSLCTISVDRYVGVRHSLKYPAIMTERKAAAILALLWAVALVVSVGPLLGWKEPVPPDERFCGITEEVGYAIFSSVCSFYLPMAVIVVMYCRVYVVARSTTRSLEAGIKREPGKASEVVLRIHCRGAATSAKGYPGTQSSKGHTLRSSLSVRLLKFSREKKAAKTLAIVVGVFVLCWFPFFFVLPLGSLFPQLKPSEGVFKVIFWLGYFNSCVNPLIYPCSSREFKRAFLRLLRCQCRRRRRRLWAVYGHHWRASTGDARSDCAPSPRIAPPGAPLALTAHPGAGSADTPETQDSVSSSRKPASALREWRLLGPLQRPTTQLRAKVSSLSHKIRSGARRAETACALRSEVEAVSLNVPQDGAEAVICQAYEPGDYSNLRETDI
T2 sequence (P43140 whole entry): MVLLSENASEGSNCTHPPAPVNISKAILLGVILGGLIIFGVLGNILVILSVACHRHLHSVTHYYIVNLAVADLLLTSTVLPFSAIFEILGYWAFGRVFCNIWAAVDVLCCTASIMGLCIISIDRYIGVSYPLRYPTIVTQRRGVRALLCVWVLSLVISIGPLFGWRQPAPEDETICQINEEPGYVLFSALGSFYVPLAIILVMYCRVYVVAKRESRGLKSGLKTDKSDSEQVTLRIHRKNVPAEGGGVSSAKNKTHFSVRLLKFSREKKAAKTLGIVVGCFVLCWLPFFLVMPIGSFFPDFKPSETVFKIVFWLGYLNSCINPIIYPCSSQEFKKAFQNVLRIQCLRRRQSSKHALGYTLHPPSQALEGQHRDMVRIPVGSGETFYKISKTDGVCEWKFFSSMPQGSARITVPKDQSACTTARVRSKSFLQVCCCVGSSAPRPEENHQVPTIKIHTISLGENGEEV

[3] = system: Rattus norvegicus; assay: Delta BP refers to oral hypotensive activity of compound which is evaluated at 4 hr and 24 hr in restrained, normotensive conscious rats at a dose of 50 mg/kg; -17/-9; assay type: functional
Outline: (§1)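 Female Sprague-Dawley rats, normotensive, restrained in a towel. Blood pressure was read directly via chronic indwelling aortic cannulas exteriorized at the nape, before and 4 and 24 h after an oral dose suspended in carboxymethylcellulose (10 mL/kg). Values from two animals were averaged at each time; a mean change of at least 5 mmHg was taken as significant (p < 0.05).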

[4] = system: Rattus norvegicus; assay: Delta BP refers to oral hypotensive activity of compound which is evaluated at 4 hr and 24 hr in restrained, normotensive conscious rats at a dose of 50 mg/kg; -11/-16; assay type: functional; outline: as §1
[5] = system: Rattus norvegicus; assay: Delta BP refers to oral hypotensive activity of compound which is evaluated at 4 hr and 24 hr in restrained, normotensive conscious rats at a dose of 50 mg/kg; 1/0; assay type: functional; outline: as §1
[6] = system: Rattus norvegicus; assay: Delta BP refers to oral hypotensive activity of compound which is evaluated at 4 hr and 24 hr in restrained, normotensive conscious rats at a dose of 50 mg/kg; -17/-20; assay type: functional; outline: as §1
[7] = system: Rattus norvegicus; assay: Delta BP refers to oral hypotensive activity of compound which is evaluated at 4 hr and 24 hr in restrained, normotensive conscious rats at a dose of 50 mg/kg; -24/-5; assay type: functional; outline: as §1
[8] = system: Rattus norvegicus; assay: Delta BP refers to oral hypotensive activity of compound which is evaluated at 4 hr and 24 hr in restrained, normotensive conscious rats at a dose of 50 mg/kg; -19/-19; assay type: functional; outline: as §1
[9] = system: Rattus norvegicus; assay: Delta BP refers to oral hypotensive activity of compound which is evaluated at 4 hr and 24 hr in restrained, normotensive conscious rats at a dose of 50 mg/kg; -16/-10; assay type: functional; conditions: dose 15 mg/kg, in the assay text read “dose of 15 mg/kg” for “dose of 50 mg/kg”; outline: as §1
[10] = system: Rattus norvegicus; assay: Delta BP refers to oral hypotensive activity of compound which is evaluated at 4 hr and 24 hr in restrained, normotensive conscious rats at a dose of 50 mg/kg; -13/-10; assay type: functional; outline: as §1

How did the Ki [1] turn out when `COc1cc2c(cc1OC)C(CCN1CCN(c3ccc(F)cc3)CC1)OCCC2` (stereo not given) was run?
Its Ki is 307 nM.

And the Ki [2]?
Its Ki is 4 nM.

For `COc1cc2c(cc1OC)C(C)(CCN1CCN(c3ccccc3)CC1)OCC2` (stereo not given), which Delta blood pressure [3] is on record?
Its Delta blood pressure is -17 mmHg.

`COc1cc2c(cc1OC)C(C)(CCCN1CCN(c3ccccn3)CC1)OCC2` (stereo not given) was tested. Which Delta blood pressure [4] did it give?
Its Delta blood pressure is -11 mmHg.

`COc1cc2c(cc1OC)C(CCN1CCN(c3cccc(Cl)c3)CC1)OCC2` (stereo not given) was tested. Which Delta blood pressure [5] did it give?
The Delta blood pressure was 1 mmHg.

How did the Delta blood pressure [6] turn out when `COc1cc2c(cc1OC)C(CCN1CCN(c3ccccc3C)CC1)OC(C)(C)C2` (stereo not given) was run?
Its Delta blood pressure is -17 mmHg.

How did the Delta blood pressure [7] turn out when `COc1cc2c(cc1OC)C(CN1CCN(c3ccccc3C)CC1)OCC2` (stereo not given) was run?
Its Delta blood pressure is -24 mmHg.

`COc1cc2c(cc1OC)C(CCCN1CCN(c3ccccc3)CC1)(c1ccc(F)cc1)OCC2` (stereo not given) was tested. Which Delta blood pressure [8] did it give?
Its Delta blood pressure is -19 mmHg.

And the Delta blood pressure [9]?
The Delta blood pressure was -16 mmHg.

With `COc1cc2c(cc1OC)C(CCN1CCN(c3ccccc3)CC1)OCC2` (stereo not given) as the molecule, how does the Delta blood pressure [10] read?
The Delta blood pressure was -13 mmHg.
